From PubChem BioAssay
PTK2B oligo ant: blocks oligomerization of human Pyk2 in cells; Q14289; Q293 cells, Pyk2 FERM NanoBiT luminescence; active compounds read low; z-score (the deposit names both 25 µM and 10 µM); actives 0.83% (n = 99,000); AID 1347419;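 active = Z-score of -3 or lower, scaled per plate to the spread of control and sample wells; inactive = z-score above -3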;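 also: negative z-score means lost luminescence so less FERM oligomerization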
FAK inh: blocks human focal adhesion kinase activity | Q05397 | biochemical FAK kinase activity assay | inhibition, %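 (tested at 7 µM)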 | actives 0.84% (n = 97,000); in the data active = inhibition above about 19%
Plk1 PBD FP: blocks phosphopeptide binding to human Plk1 polo box domain; P53350; Plk1 PBD phosphopeptide binding, fluorescence polarization; inhibition, %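 (tested at about 20 µM)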; actives 0.13% (n = 97,000); AID 693; in the data active = inhibition above about 34%, passing the limit was not always enough
HIV Rev-RRE inh: disrupts HIV-1 Rev binding to RRE RNA; inhibition, % at 8 µM; actives 0.79% (n = 97,000); P05866; Rev peptide-RRE RNA binding, FRET; AID 704;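 active = inhibition above the screen-wide mean plus 3 SD, cut at about 35% in these data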
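Test system – labelled RRE RNA duplex and labelled Rev peptide · Signal – fluorescein-to-Cy5 FRET, 480 nm excitation · Evaluation – % inhibition of FRET ratio versus controls · Benchmarks – DMSO low control, neomycin B high control · Incubation – 5 min RNA-compound premix plus 15 min binding step, 25 °C · Medium – HEPES pH 7.5 salt buffer with EDTA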
Cav32 inh: blocks human Cav3.2 T-type calcium channel; Cav3.2-expressing cells, Fluo-4 calcium fluorescence FDSS; active compounds read low; O95180; actives 4% (n = 100,000); B-score at 10 µM;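 active = single-dose well whose peak fluorescence ratio is a statistical outlier from its plate by either plate-standardised score or position-corrected B-score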
PLK1 kinase inh: blocks human PLK1 kinase activity; P53350; recombinant PLK1 kinase, TR-FRET peptide phosphorylation; inhibition, % at 10 µM; actives 0.53% (n = 97,000); AID 619;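 active = inhibition of 50% or more in the single-concentration screen; inactive = inhibition below 50%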
Numbers stand for hits; i = inactive; nt = not tested or not shown; [ ] = remark or other dose. A selection: hits, their analogues and other compounds. The true share with any hit is near 5.8%.

SMILES	PTK2B oligo ant	FAK inh	Plk1 PBD FP	HIV Rev-RRE inh	Cav32 inh	PLK1 kinase inh
O=C1C2CCCN2C(c2ccc(Cl)cc2)N1c1ccccn1 (centres undefined)	i	i	i	i	i	i
O=C1NC(=O)N(c2ccc3c(c2)OCO3)C(=O)/C1=C/c1ccc(N2CCCCC2)o1	i	i	i	124[fluorescence artefact?]	i	i
CN(C)c1ccc(NC(=O)CN2C(=O)CN=C(c3ccccc3)c3cc(Cl)ccc32)cc1	nt	i	i	i	-8.9	i
COc1cccc(OC)c1C1=NCC(=O)Nc2c1oc1ccc(Br)cc21	nt	nt	nt	nt	-4.2	nt
O=P(Nc1ccccc1Cl)(c1ccccc1)c1nc2c(s1)CCCC2 (centres undefined)	i	i	i	i	-5.9	i
CC(C)C[C@H]1C(=O)N2CCCC2[C@]2(O)O[C@](NC(=O)[C@@H]3C=C4c5cccc6[nH]cc(c56)CC4N(C)C3)(C(C)C)C(=O)N12 (some centres undefined)	nt	nt	nt	nt	i	nt
CCCCn1c(O)c(C(CC)=NC(C)c2ccccc2)c(=O)[nH]c1=O (centres undefined)	-3.8	i	i	i	i	i
CN(C)c1ccc(NC(=O)CN2C(=O)CN=C(c3ccccc3)c3ccccc32)cc1	i	i	i	i	-5	i
O=C(C1CCC(=O)N1Cc1ccccc1Cl)N1CCC2(CC1)OCCO2 (centres undefined)	i	i	i	i	i	i
CCC(C)C1N=C(c2ccccc2)c2cc(Cl)ccc2N(CC(=O)NCc2ccco2)C1=O (centres undefined)	nt	i	i	i	i	i
CC(C)(C)c1ccc(O)c(CN2CCN(c3ccccc3)CC2)c1	i	i	i	i	i	i
CC(C)N1C(=O)/C(=C/C=C/c2ccco2)C(=O)N(Cc2ccco2)C1=O	i	i	i	53	i	i
CCCCn1c(O)c(C(C)=NC(C)c2ccccc2)c(=O)[nH]c1=O (centres undefined)	-3.6	i	i	i	i	i
CN1C(=O)C(=Cc2ccc(N3CCCCC3)o2)C(=O)N(C)C1=S	i	i	i	121[fluorescence artefact?]	-6.7	i
CCCCOP(=O)(OCCCC)/C(C#N)=C(/C)O	i	i	i	i	i	i
Cc1ccnc(-n2c(C)cc(C=C3C(=O)N(C)C(=S)N(C)C3=O)c2C)c1	i	i	i	52	i	i
CCCOP(=O)(O)c1c([N+](=O)[O-])cc(C(F)(F)F)cc1[N+](=O)[O-] (tested in a mixture with another compound)	i	i	i	i	i	i
CN(C)[C@@H]1C(=O)C(C(N)=O)=C(O)[C@@]2(O)C(=O)C3=C(O)c4c(O)cccc4[C@@](C)(O)[C@H]3[C@H](O)[C@@H]12	nt	nt	nt	nt	-3.7	nt
O=C1C2CCCN2C(c2ccccc2)N1c1ccccn1 (centres undefined)	i	i	i	i	i	i
Cc1ccc(C2=NCC(=O)N(CC(=O)N3CCCCC3)c3sc(C)c(C)c32)cc1	i	i	i	i	i	i
CC(C)[C@@]1(NC(=O)[C@@H]2C[C@@H]3c4cccc5[nH]cc(c45)C[C@H]3N(C)C2)O[C@@]2(O)[C@@H]3CCCN3C(=O)[C@H](Cc3ccccc3)N2C1=O	nt	nt	nt	nt	-5.4	nt
CCCNC(=O)N1[C@H]2CC[C@@H]1C(C(=O)OC)=C(c1cc3ccccc3o1)C2	nt	nt	nt	nt	i	nt
O=C(c1ccccc1F)c1cn(Cc2ccccc2)c2ccccc12	i	i	i	i	-3.6	i
Cn1c2ccccc2c2c(C(=O)N3CCC4(CC3)OCCO4)cn(C3CCCCC3)c(=O)c21	i	i	i	i	-5.1	i
O=P(Nc1c(Cl)cccc1Cl)(c1ccccc1)c1nc2c(s1)CCCC2 (centres undefined)	i	i	i	i	i	i
Cc1ccc(NC(=O)CN2C(=O)CN=C(c3ccccc3)c3cc(Cl)ccc32)cc1	nt	i	i	i	-6.7	i
Cc1ccccc1C1=NCC(=O)N(CC(=O)NCc2ccco2)c2sc3c(c21)CCCC3	i	i	i	i	-7.2	i
COC(=O)C1=CO[C@@H](C)[C@@H]2CN(CCc3c[nH]c4ccccc34)CC[C@H]12	nt	nt	nt	nt	i	nt
CCn1c(O)c(C=Nc2ccc(N3CCOCC3)cc2)c(=O)n(CC)c1=S	i	i	i	98[fluorescence artefact?]	-4.5	i
